For experiment [1], the target named is T1, Neuromedin-B receptor (Homo sapiens, UniProt P28336). Put plainly: Affinity of [125I][D-Tyr0]-NMB to human Neuromedin B receptor expressed in HEK293 cells. The class given is cell-based. The method in brief: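 Whole-cell competition binding on HEK293 cells stably transfected with hNMBR, 1 · 10⁶ cells per well in DMEM. Incubation 1 h at room temperature with 150 pM ¹²⁵I-[D-Tyr0]NMB (2200 Ci/mmol). Bound and free ligand separated by filtration; bound counts read by scintillation counting.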
T1 sequence (P28336 whole entry): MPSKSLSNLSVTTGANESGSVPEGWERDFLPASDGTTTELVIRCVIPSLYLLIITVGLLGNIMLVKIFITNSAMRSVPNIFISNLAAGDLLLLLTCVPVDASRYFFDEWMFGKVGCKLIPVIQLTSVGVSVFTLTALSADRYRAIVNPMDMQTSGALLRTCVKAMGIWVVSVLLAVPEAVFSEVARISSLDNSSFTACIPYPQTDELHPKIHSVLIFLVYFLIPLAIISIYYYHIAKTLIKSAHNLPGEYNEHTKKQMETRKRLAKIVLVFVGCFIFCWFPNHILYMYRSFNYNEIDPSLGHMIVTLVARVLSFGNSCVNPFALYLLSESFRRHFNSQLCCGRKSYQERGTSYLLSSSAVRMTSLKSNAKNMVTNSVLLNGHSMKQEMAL

Experiment [2] has as its target T1, Neuromedin-B receptor. Put plainly: Agonistic activity was determined against human Neuromedin B receptor transfected in HEK293 cells as accumulation levels of inositol phosphate. The class given is functional, cell-based. A digest of the protocol:
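hNMBR-transfected HEK293 cells (2.5 · 10⁴) labelled overnight at 37 °C in high-glucose DMEM with 25 mM Hepes, 10% dialyzed FBS and myo-[³H]inositol. Compounds added in inositol-free DMEM with 0.3% BSA and 10 mM LiCl, 60 min, 37 °C. Lysis in 20 mM formic acid, 2 h, 4 °C. Inositol phosphates captured on SPA beads and counted next day.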

Experiment [3] relates to HeLa. The experiment is described as follows: Cytotoxicity towards HeLa cells was determined. The class given is functional, cell-based. To be noted: Homo sapiens.

Usually IC50 stands for the point on the concentration scale where inhibition reaches its midpoint. In turn, `Cc1cccc2[nH]c3c(c12)CC(NC(=O)Nc1c(C(C)C)cccc1C(C)C)(C(=O)NCC1(c2ccccn2)CCCCC1)CC3` (stereo not given) returned an IC50 in experiment [1] of 660 nM. `CCNC(=O)NC1(C(=O)NCC2(c3ccccn3)CCCCC2)CCc2[nH]c3ccccc3c2C1` (stereo not given) showed a half-maximal inhibitory concentration (IC50) in experiment [1] above 10000 nM. `CC(C)c1cccc(C(C)C)c1NC(=O)NC1(C(=O)NCC2(c3ccccn3)CCCCC2)CCc2[nH]c3cc(Br)ccc3c2C1` (stereo not given) had an IC50 in experiment [1] of 2140 nM. This lies in the single-digit micromolar range.

With `CC(C)c1cccc(C(C)C)c1NC(=O)NC1(C(=O)NCC2(c3ccc(Cl)cc3)CC2)CCc2[nH]c3ccccc3c2C1` (stereo not given), the concentration for half-maximal inhibition (IC50) in experiment [1] was above 10000 nM. As to `CC(C)c1cccc(C(C)C)c1NC(=O)NC1(C(=O)NCC2(c3ccccn3)CCCCC2)CCc2[nH]c3cccc(C(F)(F)F)c3c2C1` (stereo not given), the IC50 in experiment [1] came to 3660 nM. This lies in the single-digit micromolar range.

For the compound `Cc1cc([N+](=O)[O-])ccc1NC(=O)NC1(C(=O)NCC2(c3ccccn3)CCCCC2)CCc2[nH]c3ccccc3c2C1` (stereo not given), in experiment [1], half-maximal inhibition (IC50) required 620 nM. On the same count and under the same terms, in the case of `O=C(Nc1ccc([N+](=O)[O-])cc1)NC1(C(=O)NCC2(c3ccccn3)CCCCC2)CCc2[nH]c3ccccc3c2C1` (stereo not given) it was 800 nM; in that of `CC(C)(CNC(=O)C1(NC(=O)Nc2ccc([N+](=O)[O-])cc2)CCc2[nH]c3ccccc3c2C1)c1ccccn1` (stereo not given), 10000 nM; in that of `CC(C)c1cccc(C(C)C)c1NC(=O)NC1(C(=O)NCC2(c3ccccn3)CCCCC2)CCc2[nH]c3cccc([N+](=O)[O-])c3c2C1` (stereo not given), above 10000 nM. Consider `O=C(Nc1ccc(C(F)(F)F)cc1)NC1(C(=O)NCC2(c3ccccn3)CCCCC2)CCc2[nH]c3ccccc3c2C1` (stereo not given), for which the 50% inhibitory concentration (IC50) in experiment [1] was determined as 1110 nM. This counts as single-digit micromolar. Compound `CCOC(=O)c1cc(NC(=O)NC2(C(=O)NCC3(c4ccccn4)CCCCC3)CCc3[nH]c4ccccc4c3C2)cc(C(=O)OCC)c1` (stereo not given) displayed an IC50 in experiment [1] of 1850 nM. This IC50 lies about 1.7-fold higher than the previous one. For `O=C(NC1CCCCC1)NC1(C(=O)NCC2(c3ccccn3)CCCCC2)CCc2[nH]c3ccccc3c2C1` (stereo not given), the concentration for half-maximal inhibition (IC50) in experiment [1] was determined as 3920 nM. For `O=C(Nc1ccc([N+](=O)[O-])cc1)NC1(C(=O)NCC2(c3ccccn3)CCS(=O)(=O)CC2)CCc2[nH]c3ccccc3c2C1` (stereo not given), the IC50 in experiment [1] was above 10000 nM. `CC(=O)c1cccc(NC(=O)NC2(C(=O)NCC3(c4ccccn4)CCCCC3)CCc3[nH]c4ccccc4c3C2)c1` (stereo not given) registered an IC50 in experiment [1] of 2270 nM. As for `COc1ccccc1NC(=O)NC1(C(=O)NCC2(c3ccccn3)CCCCC2)CCc2[nH]c3ccccc3c2C1` (stereo not given), in experiment [1], the IC50 was 8720 nM. In experiment [1], `O=C(Nc1ccc(OC(F)(F)F)cc1)NC1(C(=O)NCC2(c3ccccn3)CCCCC2)CCc2[nH]c3ccccc3c2C1` (stereo not given) had an IC50 of 3040 nM. A word on the EC50: it is the concentration needed to bring the measured effect to its halfway point. Read a low EC50 as higher potency in that assay. In experiment [2], `CC(C)c1cccc(C(C)C)c1NC(=O)NC1(C(=O)NCC2(c3ccccn3)CCCCC2)CCc2[nH]c3ccccc3c2C1` (stereo not given) yielded an EC50 of 603 nM. For the same compound, half-maximal inhibition in experiment [1] (IC50) required 320 nM. On to `Cc1cccc(C)c1NC(=O)NC1(C(=O)NCC2(c3ccccn3)CCCCC2)CCc2[nH]c3ccccc3c2C1` (stereo not given), for which the IC50 in experiment [1] is 5490 nM. Same read-out and setting: the result for `CC(C)c1cccc(C(C)C)c1NC(=O)NC1(C(=O)NCC2(c3ccccn3)CCCCC2)CCc2[nH]c3cccc(C(=O)O)c3c2C1` (stereo not given) reads above 10000 nM; that for `NC(=O)NC1(C(=O)NCC2(c3ccccn3)CCCCC2)CCc2[nH]c3ccccc3c2C1` (stereo not given), above 10000 nM; that for `CC(C)c1cccc(C(C)C)c1NC(=O)NC1(C(=O)NCC2(c3ccccn3)CCCCC2)CCc2[nH]c3cccc(OC(F)(F)F)c3c2C1` (stereo not given), 1890 nM.

In turn, `CC(C)c1cccc(C(C)C)c1NC(=O)NC1(C(=O)NCC2(c3ccccn3)CC2)CCc2[nH]c3ccccc3c2C1` (stereo not given) returned an IC50 in experiment [1] of 3350 nM. The compound `O=C(Nc1ccc([N+](=O)[O-])cc1)NC1(C(=O)NCCc2ccccn2)CCc2[nH]c3ccccc3c2C1` (stereo not given) gave an IC50 in experiment [1] above 10000 nM. For the compound `CC(C)c1cccc(C(C)C)c1NC(=O)NC1(C(=O)NCC2(c3ccccn3)CCCCC2)CCc2[nH]c3cc(F)ccc3c2C1F` (stereo not given), the IC50 in experiment [1] stood at 1010 nM. The compound `CC(C)c1cccc(C(C)C)c1NC(=O)NC1(C(=O)NCC(C)(C)c2ccccn2)CCc2[nH]c3ccccc3c2C1` (stereo not given) returned an IC50 in experiment [1] of 4150 nM.

Consider `CC(C)c1cccc(C(C)C)c1NC(=O)N[C@@](C)(Cc1c[nH]c2ccccc12)C(=O)NCC1(c2ccccn2)CCCCC1`, for which inhibition in experiment [1] was half-maximal at 350 nM (IC50). As for `COc1cccc2[nH]c3c(c12)CC(NC(=O)Nc1c(C(C)C)cccc1C(C)C)(C(=O)NCC1(c2ccccn2)CCCCC1)CC3` (single isomer, unassigned; (+)), the EC50 in experiment [2] stood at 17.7 nM. Also, the results for the IC50 in experiment [1] and in experiment [3] were 29 nM and above 50000 nM, respectively.

`COc1cccc2[nH]c3c(c12)CC(NC(=O)Nc1c(C(C)C)cccc1C(C)C)(C(=O)NCC1(c2ccccn2)CCCCC1)CC3` (single isomer, unassigned; (-)): the EC50 in experiment [2] is 1970 nM. As to `COc1cccc2[nH]c3c(c12)CC(NC(=O)Nc1c(C(C)C)cccc1C(C)C)(C(=O)NCC1(c2ccccn2)CCCCC1)CC3` (stereo in doubt; 20), in experiment [2], a half-maximal response (EC50) required 132 nM. Also, the IC50 in experiment [1] was found to be 250 nM. Take `Cc1ccc2[nH]c3c(c2c1)C(C)C(NC(=O)Nc1c(C(C)C)cccc1C(C)C)(C(=O)NCC1(c2ccccn2)CCCCC1)CC3` (stereo in doubt; 22): the IC50 in experiment [1] came out at 700 nM. Still for that read-out and setting: the result for `Cc1ccc2[nH]c3c(c2c1)C(C)C(NC(=O)Nc1c(C(C)C)cccc1C(C)C)(C(=O)NCC1(c2ccccn2)CCCCC1)CC3` (stereo in doubt; 23) reads 790 nM.

The record behind these values is ChEMBL document CHEMBL1146776, “Identification and optimization of novel partial agonists of neuromedin B receptor using parallel synthesis” (Bioorg Med Chem Lett, 2004).
